In ChEMBL document CHEMBL4152206, “Design, synthesis, cytotoxicity and mechanism of novel dihydroartemisinin-coumarin hybrids as potential anti-cancer agents” (Eur J Med Chem, 2018):

system: HT-29; test: Cytotoxicity against human HT-29 cells after 96 hrs under hypoxic condition by MTT assay; format: functional, cell-based; details: Homo sapiens, HT-29, 96 h; read-out: IC50
Method in brief: (§1)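 MTT viability assay in HT-29 (high CA IX) and MDA-MB-231 (normal CA IX) cells under normoxic and hypoxic conditions; IC50 values reported.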

Structure (SMILES)	IC50
Cc1c(C)c2ccc(OCCO[C@H]3O[C@@H]4O[C@@]5(C)CC[C@H]6[C@H](C)CC[C@@H]([C@H]3C)[C@@]46OO5)cc2oc1=O	57.2 µM
Cc1c(Cl)c(=O)oc2cc(O[C@H]3O[C@@H]4O[C@@]5(C)CC[C@H]6[C@H](C)CC[C@@H]([C@H]3C)[C@@]46OO5)ccc12	0.41 µM
C[C@H]1[C@@H](OCCOc2ccc3c(C(F)(F)F)cc(=O)oc3c2)O[C@@H]2O[C@@]3(C)CC[C@H]4[C@H](C)CC[C@@H]1[C@@]24OO3	5.59 µM
Cc1c(F)c(=O)oc2cc(-n3cc(CCO[C@H]4O[C@@H]5O[C@@]6(C)CC[C@H]7[C@H](C)CC[C@@H]([C@H]4C)[C@@]57OO6)nn3)ccc12	5.66 µM
Cc1cc(=O)oc2cc(OCCn3cc(CCO[C@H]4O[C@@H]5O[C@@]6(C)CC[C@H]7[C@H](C)CC[C@@H]([C@H]4C)[C@@]57OO6)nn3)ccc12	10.7 µM
Cc1c(C)c2ccc(-n3cc(CO[C@H]4O[C@@H]5O[C@@]6(C)CC[C@H]7[C@H](C)CC[C@@H]([C@H]4C)[C@@]57OO6)nn3)cc2oc1=O	0.02 µM
Cc1c(C)c2ccc(-n3cc(CCO[C@H]4O[C@@H]5O[C@@]6(C)CC[C@H]7[C@H](C)CC[C@@H]([C@H]4C)[C@@]57OO6)nn3)cc2oc1=O	0.08 µM
C[C@H]1[C@@H](OCCc2cn(-c3ccc4c(C(F)(F)F)cc(=O)oc4c3)nn2)O[C@@H]2O[C@@]3(C)CC[C@H]4[C@H](C)CC[C@@H]1[C@@]24OO3	10.3 µM
C[C@H]1[C@@H](O)O[C@@H]2O[C@@]3(C)CC[C@H]4[C@H](C)CC[C@@H]1[C@@]24OO3 [ARTENIMOL]	18.5 µM
Cc1c(Cl)c(=O)oc2cc(OCCn3cc(CCO[C@H]4O[C@@H]5O[C@@]6(C)CC[C@H]7[C@H](C)CC[C@@H]([C@H]4C)[C@@]57OO6)nn3)ccc12	2.37 µM
Cc1cc(=O)oc2cc(-n3cc(CO[C@H]4O[C@@H]5O[C@@]6(C)CC[C@H]7[C@H](C)CC[C@@H]([C@H]4C)[C@@]57OO6)nn3)ccc12	5.09 µM
Cc1cc(=O)oc2cc(-n3cc(CCO[C@H]4O[C@@H]5O[C@@]6(C)CC[C@H]7[C@H](C)CC[C@@H]([C@H]4C)[C@@]57OO6)nn3)ccc12	10.9 µM
Cc1cc(=O)oc2cc(OCCCn3cc(CCO[C@H]4O[C@@H]5O[C@@]6(C)CC[C@H]7[C@H](C)CC[C@@H]([C@H]4C)[C@@]57OO6)nn3)ccc12	0.11 µM
Cc1c(C)c2ccc(OCCn3cc(CCO[C@H]4O[C@@H]5O[C@@]6(C)CC[C@H]7[C@H](C)CC[C@@H]([C@H]4C)[C@@]57OO6)nn3)cc2oc1=O	14.6 µM

same assay, conditions: ht-29

Structure (SMILES)	IC50
COC(=O)c1cc2ccc(OCCCn3cc(CCO[C@H]4O[C@@H]5O[C@@]6(C)CC[C@H]7[C@H](C)CC[C@@H]([C@H]4C)[C@@]57OO6)nn3)cc2oc1=O	Nd(Insoluble)

system: MDA-MB-231; test: Cytotoxicity against human MDA-MB-231 cells after 96 hrs under hypoxic condition by MTT assay; format: functional, cell-based; details: Homo sapiens, MDA-MB-231, 96 h; read-out: IC50; method in brief: as §1

Structure (SMILES)	IC50
Cc1c(C)c2ccc(OCCO[C@H]3O[C@@H]4O[C@@]5(C)CC[C@H]6[C@H](C)CC[C@@H]([C@H]3C)[C@@]46OO5)cc2oc1=O	12.8 µM
Cc1c(Cl)c(=O)oc2cc(O[C@H]3O[C@@H]4O[C@@]5(C)CC[C@H]6[C@H](C)CC[C@@H]([C@H]3C)[C@@]46OO5)ccc12	1.4 µM
C[C@H]1[C@@H](OCCOc2ccc3c(C(F)(F)F)cc(=O)oc3c2)O[C@@H]2O[C@@]3(C)CC[C@H]4[C@H](C)CC[C@@H]1[C@@]24OO3	6.14 µM
Cc1c(F)c(=O)oc2cc(-n3cc(CCO[C@H]4O[C@@H]5O[C@@]6(C)CC[C@H]7[C@H](C)CC[C@@H]([C@H]4C)[C@@]57OO6)nn3)ccc12	3.36 µM
Cc1cc(=O)oc2cc(OCCn3cc(CCO[C@H]4O[C@@H]5O[C@@]6(C)CC[C@H]7[C@H](C)CC[C@@H]([C@H]4C)[C@@]57OO6)nn3)ccc12	18.2 µM
Cc1c(C)c2ccc(-n3cc(CO[C@H]4O[C@@H]5O[C@@]6(C)CC[C@H]7[C@H](C)CC[C@@H]([C@H]4C)[C@@]57OO6)nn3)cc2oc1=O	4.85 µM
Cc1c(C)c2ccc(-n3cc(CCO[C@H]4O[C@@H]5O[C@@]6(C)CC[C@H]7[C@H](C)CC[C@@H]([C@H]4C)[C@@]57OO6)nn3)cc2oc1=O	3.58 µM
C[C@H]1[C@@H](OCCc2cn(-c3ccc4c(C(F)(F)F)cc(=O)oc4c3)nn2)O[C@@H]2O[C@@]3(C)CC[C@H]4[C@H](C)CC[C@@H]1[C@@]24OO3	95.7 µM
C[C@H]1[C@@H](O)O[C@@H]2O[C@@]3(C)CC[C@H]4[C@H](C)CC[C@@H]1[C@@]24OO3 [ARTENIMOL]	5.64 µM
Cc1c(Cl)c(=O)oc2cc(OCCn3cc(CCO[C@H]4O[C@@H]5O[C@@]6(C)CC[C@H]7[C@H](C)CC[C@@H]([C@H]4C)[C@@]57OO6)nn3)ccc12	7.24 µM
Cc1cc(=O)oc2cc(-n3cc(CO[C@H]4O[C@@H]5O[C@@]6(C)CC[C@H]7[C@H](C)CC[C@@H]([C@H]4C)[C@@]57OO6)nn3)ccc12	49.8 µM
Cc1cc(=O)oc2cc(-n3cc(CCO[C@H]4O[C@@H]5O[C@@]6(C)CC[C@H]7[C@H](C)CC[C@@H]([C@H]4C)[C@@]57OO6)nn3)ccc12	9.96 µM
Cc1cc(=O)oc2cc(OCCCn3cc(CCO[C@H]4O[C@@H]5O[C@@]6(C)CC[C@H]7[C@H](C)CC[C@@H]([C@H]4C)[C@@]57OO6)nn3)ccc12	14.4 µM
Cc1c(C)c2ccc(OCCn3cc(CCO[C@H]4O[C@@H]5O[C@@]6(C)CC[C@H]7[C@H](C)CC[C@@H]([C@H]4C)[C@@]57OO6)nn3)cc2oc1=O	52.3 µM

same assay, conditions: mda-mb-231

Structure (SMILES)	IC50
COC(=O)c1cc2ccc(OCCCn3cc(CCO[C@H]4O[C@@H]5O[C@@]6(C)CC[C@H]7[C@H](C)CC[C@@H]([C@H]4C)[C@@]57OO6)nn3)cc2oc1=O	Nd(Insoluble)

system: HT-29; test: Cytotoxicity against human HT-29 cells after 96 hrs under normoxic condition by MTT assay; format: functional, cell-based; details: Homo sapiens, HT-29, 96 h; read-out: IC50; method in brief: as §1

Structure (SMILES)	IC50
Cc1c(C)c2ccc(OCCO[C@H]3O[C@@H]4O[C@@]5(C)CC[C@H]6[C@H](C)CC[C@@H]([C@H]3C)[C@@]46OO5)cc2oc1=O	12.8 µM
Cc1c(Cl)c(=O)oc2cc(O[C@H]3O[C@@H]4O[C@@]5(C)CC[C@H]6[C@H](C)CC[C@@H]([C@H]3C)[C@@]46OO5)ccc12	1.28 µM
C[C@H]1[C@@H](OCCOc2ccc3c(C(F)(F)F)cc(=O)oc3c2)O[C@@H]2O[C@@]3(C)CC[C@H]4[C@H](C)CC[C@@H]1[C@@]24OO3	54.8 µM
Cc1c(F)c(=O)oc2cc(-n3cc(CCO[C@H]4O[C@@H]5O[C@@]6(C)CC[C@H]7[C@H](C)CC[C@@H]([C@H]4C)[C@@]57OO6)nn3)ccc12	9.89 µM
Cc1cc(=O)oc2cc(OCCn3cc(CCO[C@H]4O[C@@H]5O[C@@]6(C)CC[C@H]7[C@H](C)CC[C@@H]([C@H]4C)[C@@]57OO6)nn3)ccc12	5.72 µM
Cc1c(C)c2ccc(-n3cc(CO[C@H]4O[C@@H]5O[C@@]6(C)CC[C@H]7[C@H](C)CC[C@@H]([C@H]4C)[C@@]57OO6)nn3)cc2oc1=O	2.67 µM
Cc1c(C)c2ccc(-n3cc(CCO[C@H]4O[C@@H]5O[C@@]6(C)CC[C@H]7[C@H](C)CC[C@@H]([C@H]4C)[C@@]57OO6)nn3)cc2oc1=O	4.71 µM
C[C@H]1[C@@H](OCCc2cn(-c3ccc4c(C(F)(F)F)cc(=O)oc4c3)nn2)O[C@@H]2O[C@@]3(C)CC[C@H]4[C@H](C)CC[C@@H]1[C@@]24OO3	6.07 µM
C[C@H]1[C@@H](O)O[C@@H]2O[C@@]3(C)CC[C@H]4[C@H](C)CC[C@@H]1[C@@]24OO3 [ARTENIMOL]	> 100 µM
Cc1c(Cl)c(=O)oc2cc(OCCn3cc(CCO[C@H]4O[C@@H]5O[C@@]6(C)CC[C@H]7[C@H](C)CC[C@@H]([C@H]4C)[C@@]57OO6)nn3)ccc12	5.28 µM
Cc1cc(=O)oc2cc(-n3cc(CO[C@H]4O[C@@H]5O[C@@]6(C)CC[C@H]7[C@H](C)CC[C@@H]([C@H]4C)[C@@]57OO6)nn3)ccc12	10.8 µM
Cc1cc(=O)oc2cc(-n3cc(CCO[C@H]4O[C@@H]5O[C@@]6(C)CC[C@H]7[C@H](C)CC[C@@H]([C@H]4C)[C@@]57OO6)nn3)ccc12	8.95 µM
Cc1cc(=O)oc2cc(OCCCn3cc(CCO[C@H]4O[C@@H]5O[C@@]6(C)CC[C@H]7[C@H](C)CC[C@@H]([C@H]4C)[C@@]57OO6)nn3)ccc12	6.87 µM
Cc1c(C)c2ccc(OCCn3cc(CCO[C@H]4O[C@@H]5O[C@@]6(C)CC[C@H]7[C@H](C)CC[C@@H]([C@H]4C)[C@@]57OO6)nn3)cc2oc1=O	3.47 µM

same assay, conditions: ht-29

Structure (SMILES)	IC50
COC(=O)c1cc2ccc(OCCCn3cc(CCO[C@H]4O[C@@H]5O[C@@]6(C)CC[C@H]7[C@H](C)CC[C@@H]([C@H]4C)[C@@]57OO6)nn3)cc2oc1=O	Nd(Insoluble)

system: MDA-MB-231; test: Cytotoxicity against human MDA-MB-231 cells after 96 hrs under normoxic condition by MTT assay; format: functional, cell-based; details: Homo sapiens, MDA-MB-231, 96 h; read-out: IC50; method in brief: as §1

Structure (SMILES)	IC50
Cc1c(C)c2ccc(OCCO[C@H]3O[C@@H]4O[C@@]5(C)CC[C@H]6[C@H](C)CC[C@@H]([C@H]3C)[C@@]46OO5)cc2oc1=O	57.2 µM
Cc1c(Cl)c(=O)oc2cc(O[C@H]3O[C@@H]4O[C@@]5(C)CC[C@H]6[C@H](C)CC[C@@H]([C@H]3C)[C@@]46OO5)ccc12	50.5 µM
C[C@H]1[C@@H](OCCOc2ccc3c(C(F)(F)F)cc(=O)oc3c2)O[C@@H]2O[C@@]3(C)CC[C@H]4[C@H](C)CC[C@@H]1[C@@]24OO3	15.2 µM
Cc1c(F)c(=O)oc2cc(-n3cc(CCO[C@H]4O[C@@H]5O[C@@]6(C)CC[C@H]7[C@H](C)CC[C@@H]([C@H]4C)[C@@]57OO6)nn3)ccc12	3.84 µM
Cc1cc(=O)oc2cc(OCCn3cc(CCO[C@H]4O[C@@H]5O[C@@]6(C)CC[C@H]7[C@H](C)CC[C@@H]([C@H]4C)[C@@]57OO6)nn3)ccc12	17 µM
Cc1c(C)c2ccc(-n3cc(CO[C@H]4O[C@@H]5O[C@@]6(C)CC[C@H]7[C@H](C)CC[C@@H]([C@H]4C)[C@@]57OO6)nn3)cc2oc1=O	23.4 µM
Cc1c(C)c2ccc(-n3cc(CCO[C@H]4O[C@@H]5O[C@@]6(C)CC[C@H]7[C@H](C)CC[C@@H]([C@H]4C)[C@@]57OO6)nn3)cc2oc1=O	3.75 µM
C[C@H]1[C@@H](OCCc2cn(-c3ccc4c(C(F)(F)F)cc(=O)oc4c3)nn2)O[C@@H]2O[C@@]3(C)CC[C@H]4[C@H](C)CC[C@@H]1[C@@]24OO3	1.85 µM
C[C@H]1[C@@H](O)O[C@@H]2O[C@@]3(C)CC[C@H]4[C@H](C)CC[C@@H]1[C@@]24OO3 [ARTENIMOL]	47.1 µM
Cc1c(Cl)c(=O)oc2cc(OCCn3cc(CCO[C@H]4O[C@@H]5O[C@@]6(C)CC[C@H]7[C@H](C)CC[C@@H]([C@H]4C)[C@@]57OO6)nn3)ccc12	7.53 µM
Cc1cc(=O)oc2cc(-n3cc(CO[C@H]4O[C@@H]5O[C@@]6(C)CC[C@H]7[C@H](C)CC[C@@H]([C@H]4C)[C@@]57OO6)nn3)ccc12	21.5 µM
Cc1cc(=O)oc2cc(-n3cc(CCO[C@H]4O[C@@H]5O[C@@]6(C)CC[C@H]7[C@H](C)CC[C@@H]([C@H]4C)[C@@]57OO6)nn3)ccc12	3.78 µM
Cc1cc(=O)oc2cc(OCCCn3cc(CCO[C@H]4O[C@@H]5O[C@@]6(C)CC[C@H]7[C@H](C)CC[C@@H]([C@H]4C)[C@@]57OO6)nn3)ccc12	72.2 µM
Cc1c(C)c2ccc(OCCn3cc(CCO[C@H]4O[C@@H]5O[C@@]6(C)CC[C@H]7[C@H](C)CC[C@@H]([C@H]4C)[C@@]57OO6)nn3)cc2oc1=O	56.7 µM

same assay, conditions: mda-mb-231

Structure (SMILES)	IC50
COC(=O)c1cc2ccc(OCCCn3cc(CCO[C@H]4O[C@@H]5O[C@@]6(C)CC[C@H]7[C@H](C)CC[C@@H]([C@H]4C)[C@@]57OO6)nn3)cc2oc1=O	Nd(Insoluble)
